Converted amounts (≈) assume the structure as drawn.
Experiments:
Salmonella typhimurium [1] = experiment: Genotoxicity against Salmonella typhimurium TA1535/pSK1002 assessed as growth factor ratio at 1.25 mg/ml by umuC assay in absence of S9 fraction; type: toxicity, organism-based; conditions: salmonella enterica subsp. enterica serovar typhimurium
How it was run: (§1)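 umuC Easy CS: TA1535/pSK1002 grown overnight in ampicillin TG medium at 37 °C, then exposed 2 h at 37 °C to compounds at 5, 2.5, 1.25, 0.63 mg/mL with or without S9. Diluted into fresh medium for 2 h growth (OD600), then β-galactosidase with ONPG 30 min at 28 °C, OD420. Positive controls 2-aminoanthracene (+S9), […] (−S9).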

Salmonella typhimurium [2] = experiment: Genotoxicity against Salmonella typhimurium TA100 assessed as fold increase in revertants at 0.3125 mg/ml after 90 mins by Ames MPF test in absence of S9 fraction relative to baseline; type: toxicity, organism-based; conditions: salmonella enterica subsp. enterica serovar typhimurium, 1.5 h
How it was run: (§2)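 Ames MPF fluctuation test, TA98 and TA100: overnight cultures reincubated 90 min, then exposed 90 min at 37 °C to compounds at 0.156-5 mg/mL (in DMSO) with or without 4.5% v/v S9; indicator medium added, 48 wells per sample scored yellow after 48 h, triplicate. Fold over baseline = mean positive wells / (mean of DMSO control + 1 SD).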

Nakaseomyces glabratus = experiment: Antifungal activity against Candida glabrata Anadolu University clinical isolate after 24 hrs by microdilution susceptibility assay; type: functional
How it was run: (§3)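 Broth microdilution in Mueller Hinton Broth, compounds from DMSO stocks diluted serially; inocula standardized to 10^6 CFU/mL (McFarland 0.5) from overnight MHB cultures. Plates held 37 °C for 24 h; MIC taken as first well without turbidity, aided by 1% tetrazolium violet added for 3 h at 37 °C. Ketoconazole reference.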

Salmonella typhimurium [3] = experiment: Genotoxicity against Salmonella typhimurium TA100 assessed as fold increase in revertants at 0.3125 mg/ml after 90 mins by Ames MPF test in presence of S9 fraction relative to baseline; type: toxicity, organism-based; conditions: salmonella enterica subsp. enterica serovar typhimurium, s9, 1.5 h; how it was run: as §2
NIH3T3 = experiment: Cytotoxicity against mouse NIH/3T3 cells after 24 hrs by XTT assay; type: cell-based; conditions: NIH3T3, 24 h
How it was run: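 Mouse NIH3T3 fibroblasts grown in DMEM with fetal calf serum, penicillin/streptomycin, 37 °C, 5% CO2; 20,000 cells/well, treated after 24 h with 0.00316 µM-10 mM compound for 24 h. Viability via XTT (3 h, OD 480 nm, reference 680 nm); % inhibition computed and IC50 fitted by non-linear regression.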

Candida albicans [4] = experiment: Antifungal activity against Candida albicans clinical isolate after 24 hrs by microdilution susceptibility assay; type: functional; how it was run: as §3
Salmonella typhimurium [5] = experiment: Genotoxicity against Salmonella typhimurium TA98 assessed as fold increase in revertants at 1.25 mg/ml after 90 mins by Ames MPF test in absence of S9 fraction relative to baseline; type: toxicity, organism-based; conditions: salmonella enterica subsp. enterica serovar typhimurium, 1.5 h; how it was run: as §2
Salmonella typhimurium [6] = experiment: Genotoxicity against Salmonella typhimurium TA1535/pSK1002 assessed as growth factor ratio at 1.25 mg/ml by umuC assay in presence of S9 fraction; type: toxicity, organism-based; conditions: salmonella enterica subsp. enterica serovar typhimurium; how it was run: as §1
Salmonella typhimurium [7] = experiment: Genotoxicity against Salmonella typhimurium TA98 assessed as fold increase in revertants at 0.625 mg/ml after 90 mins by Ames MPF test in absence of S9 fraction relative to baseline; type: toxicity, organism-based; conditions: salmonella enterica subsp. enterica serovar typhimurium, 1.5 h; how it was run: as §2
A549 = experiment: Cytotoxicity against human A549 cells after 24 hrs by XTT assay; type: functional, cell-based; conditions: A549, 24 h
How it was run: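 A549 cells in RPMI 1640 with 10% fetal calf serum, penicillin/streptomycin, 37 °C, 5% CO2; 20,000 cells/well seeded, after 24 h exposed to compounds at 0.00316 µM-10 mM for 24 h. XTT mitochondrial activity read at 480 nm (reference 680 nm) after 3 h; % inhibition per concentration, IC50 by non-linear regression.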

Salmonella typhimurium [8] = experiment: Genotoxicity against Salmonella typhimurium TA100 assessed as fold increase in revertants at 2.5 mg/ml after 90 mins by Ames MPF test in absence of S9 fraction relative to baseline; type: toxicity, organism-based; conditions: salmonella enterica subsp. enterica serovar typhimurium, 1.5 h; how it was run: as §2
Candida albicans [9] = experiment: Antifungal activity against Candida albicans ATCC 90028 after 24 hrs by microdilution susceptibility assay; type: functional; conditions: ATCC 90028, 24 h; how it was run: as §3
[10] = Genotoxicity against Salmonella typhimurium TA1535/pSK1002 assessed as induction ratio at 1.25 mg/ml by umuC assay in absence of S9 fraction; type: toxicity, organism-based; conditions: salmonella enterica subsp. enterica serovar typhimurium, Salmonella typhimurium TA1535/pSK1002 without S9 fraction; how it was run: as §1
Salmonella typhimurium [11] = experiment: Genotoxicity against Salmonella typhimurium TA1535/pSK1002 assessed as growth factor ratio at 2.5 mg/ml by umuC assay in presence of S9 fraction; type: toxicity, organism-based; conditions: salmonella enterica subsp. enterica serovar typhimurium; how it was run: as §1
Candida parapsilosis = experiment: Antifungal activity against Candida parapsilosis NRRL Y-12696 after 24 hrs by microdilution susceptibility assay; type: functional; conditions: Lodderomyces parapsilosis, NRRL Y-12696, 24 h; how it was run: as §3
Salmonella typhimurium [12] = experiment: Genotoxicity against Salmonella typhimurium TA100 assessed as fold increase in revertants at 0.156 mg/ml after 90 mins by Ames MPF test in presence of S9 fraction relative to baseline; type: toxicity, organism-based; conditions: salmonella enterica subsp. enterica serovar typhimurium, s9, 1.5 h; how it was run: as §2
Salmonella typhimurium [13] = experiment: Genotoxicity against Salmonella typhimurium TA98 assessed as fold increase in revertants at 0.3125 mg/ml after 90 mins by Ames MPF test in presence of S9 fraction relative to baseline; type: toxicity, organism-based; conditions: salmonella enterica subsp. enterica serovar typhimurium, s9, 1.5 h; how it was run: as §2
Salmonella typhimurium [14] = experiment: Genotoxicity against Salmonella typhimurium TA100 assessed as fold increase in revertants at 1.25 mg/ml after 90 mins by Ames MPF test in presence of S9 fraction relative to baseline; type: toxicity, organism-based; conditions: salmonella enterica subsp. enterica serovar typhimurium, s9, 1.5 h; how it was run: as §2
Salmonella typhimurium [15] = experiment: Genotoxicity against Salmonella typhimurium TA98 assessed as fold increase in revertants at 0.156 mg/ml after 90 mins by Ames MPF test in presence of S9 fraction relative to baseline; type: toxicity, organism-based; conditions: salmonella enterica subsp. enterica serovar typhimurium, s9, 1.5 h; how it was run: as §2
Candida albicans [16] = experiment: Antifungal activity against Candida albicans ATCC 10231 after 24 hrs by microdilution susceptibility assay; type: functional; conditions: ATCC 10231, 24 h; how it was run: as §3
Pichia kudriavzevii = experiment: Antifungal activity against Candida krusei NRRL Y-7179 after 24 hrs by microdilution susceptibility assay; type: functional; conditions: NRRL Y-7179, 24 h; how it was run: as §3

Structure (SMILES) | Ratio (Salmonella typhimurium [1]) | fold change (FC) (Salmonella typhimurium [2]) | MIC (Nakaseomyces glabratus) | fold change (FC) (Salmonella typhimurium [3]) | IC50 (NIH3T3) | MIC (Candida albicans [4]) | fold change (FC) (Salmonella typhimurium [5]) | Ratio (Salmonella typhimurium [6]) | fold change (FC) (Salmonella typhimurium [7]) | IC50 (A549) | fold change (FC) (Salmonella typhimurium [8]) | MIC (Candida albicans [9]) | fold induction at 1.25 mg/ml [10] | Ratio (Salmonella typhimurium [11]) | MIC (Candida parapsilosis) | fold change (FC) (Salmonella typhimurium [12]) | fold change (FC) (Salmonella typhimurium [13]) | fold change (FC) (Salmonella typhimurium [14]) | fold change (FC) (Salmonella typhimurium [15]) | MIC (Candida albicans [16]) | further results
CN(C)c1ccc(/C=N/NC(=O)CSc2nnnn2C)cc1 | 1.191 | 1.19 | 50 µg/mL (≈ 157 µM) | 0.47 | 316 µM | 125 µg/mL (≈ 391 µM) | 0.64 | 1.538 | 1.59 | 100 µM | 1.14 | 50 µg/mL (≈ 157 µM) | 1.13 | 1.992 | 500 µg/mL (≈ 1570 µM) | 0.33 | 0.57 | 0.26 | 0.86 | 125 µg/mL (≈ 391 µM) | MIC (Pichia kudriavzevii): 62.5 µg/mL (≈ 196 µM)
Cn1nnnc1SCC(=O)N/N=C/c1ccc(O)cc1 | 1.098 | 0.41 | 500 µg/mL (≈ 1710 µM) | 0.63 | 632 µM | 500 µg/mL (≈ 1710 µM) | 0.13 | 1.277 | 0.13 | > 10000 µM | 0.33 | 1000 µg/mL (≈ 3420 µM) | 0.99 | 1.663 | 1000 µg/mL (≈ 3420 µM) | 0.63 | 0.53 | 0.59 | 0.32 | 500 µg/mL (≈ 1710 µM) | MIC (Pichia kudriavzevii): 500 µg/mL (≈ 1710 µM)
COc1ccc(/C=N/NC(=O)CSc2nnnn2C)cc1 | 1.137 | 0.4 | 125 µg/mL (≈ 408 µM) | 0.77 | > 10000 µM | 500 µg/mL (≈ 1630 µM) | 0.33 | 1.294 | 0.65 | > 10000 µM | 0.6 | 500 µg/mL (≈ 1630 µM) | 1.12 | 1.83 | 250 µg/mL (≈ 816 µM) | 0.46 | 0.84 | 0.81 | 0.42 | 500 µg/mL (≈ 1630 µM) | MIC (Pichia kudriavzevii): 125 µg/mL (≈ 408 µM)
Cn1nnnc1SCC(=O)N/N=C/c1ccccc1[N+](=O)[O-] | 1.022 | 1.67 | 250 µg/mL (≈ 778 µM) | 1.08 | 2020 µM | 500 µg/mL (≈ 1560 µM) | 2.78 | 0.879 | 1.47 | 1600 µM | 0.67 | 62.5 µg/mL (≈ 195 µM) | 1.51 | 0.922 | 500 µg/mL (≈ 1560 µM) | 1.35 | 1.22 | 1.93 | 1 | 500 µg/mL (≈ 1560 µM) | MIC (Pichia kudriavzevii): 125 µg/mL (≈ 389 µM)
Cn1nnnc1SCC(=O)N/N=C/c1ccccc1F | 1.084 | 0.06 | 250 µg/mL (≈ 849 µM) | 0.51 | 2000 µM | 125 µg/mL (≈ 425 µM) | 0.32 | 1.163 | 0.64 | 9000 µM | 0.17 | 500 µg/mL (≈ 1700 µM) | 1.02 | 1.699 | 1000 µg/mL (≈ 3400 µM) | 0.66 | 0.71 | 0.88 | 0.29 | 250 µg/mL (≈ 849 µM) | MIC (Pichia kudriavzevii): 500 µg/mL (≈ 1700 µM)

Reference: ChEMBL document CHEMBL2203123, “Synthesis and biological evaluation of some hydrazone derivatives as new anticandidal and anticancer agents” (Eur J Med Chem, 2012)
